# Screens from PubChem.
# Rows were chosen to be rich in hits. Some 3.7% of all compounds tested hit in one or more screens of this group.
# KCNK3 inh = human KCNK3 channel inhibition, primary screen. 340,000 compounds, 0.84% hits. B-score at 10 µM. CHO-KCNK3 thallium flux, FluxOR fluorescence; active compounds read low. O14649;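 active means B-score under library mean minus 4 SD, starting fluorescence ratio at most library mean plus 5 SD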;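 further: more negative B-score means stronger inhibition of thallium flux through KCNK3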
# Target sequence (O14649 whole entry, looked up): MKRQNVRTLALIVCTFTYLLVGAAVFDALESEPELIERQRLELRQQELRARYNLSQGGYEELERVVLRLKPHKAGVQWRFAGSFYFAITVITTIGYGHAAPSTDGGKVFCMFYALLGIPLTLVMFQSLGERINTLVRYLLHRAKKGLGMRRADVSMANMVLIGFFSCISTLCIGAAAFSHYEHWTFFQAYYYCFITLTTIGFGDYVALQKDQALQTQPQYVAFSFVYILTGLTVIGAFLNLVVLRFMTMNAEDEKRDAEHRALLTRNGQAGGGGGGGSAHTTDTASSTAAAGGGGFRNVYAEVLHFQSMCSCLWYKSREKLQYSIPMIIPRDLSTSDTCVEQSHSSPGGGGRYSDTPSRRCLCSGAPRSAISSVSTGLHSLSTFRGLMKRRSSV
# hERG protect = shields human hERG channel from block by proarrhythmic agents | 310,000 compounds, 0.51% hits | CHO-hERG, FluxOR thallium flux, dofetilide IC70 present | Q12809 | activation (rescue from dofetilide block), less the hit threshold, % at 10 µM | AID 1511;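 active means activation above the mean of controls blocked by dofetilide plus 5 SD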;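 further: thallium influx through hERG after potassium depolarization seen as dye fluorescence rise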
# KCNK9 block = human KCNK9 channel inhibition; 310,000 compounds, 1.2% hits; HEK293 KCNK9, FluxOR thallium flux fluorescence; active compounds read low; Q9NPC2; B-score at 10 µM;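 active means ratio B-score over 3 SD below the library mean, with starting fluorescence within 5 SD of its mean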;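 further: negative B-score means less thallium flux so channel inhibition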
# KCNQ1 block = blocks the human KCNQ1 potassium channel; P51787; CHO-K1 KCNQ1, FluxOR thallium flux fluorescence; active compounds read high; B-score at 10 µM; 310,000 compounds, 1.3% hits;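 active means compounds whose thallium flux B-score, printed positive for inhibition, exceeds three library SD while starting fluorescence stays within three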;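 further: channel opened by potassium depolarization with thallium stimulus after 20 min compound exposure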
# Kir21 block = Kir2.1 (mouse) channel inhibition; P35561; HEK293-Kir2.1, FluxOR thallium flux fluorescence; active compounds read low; B-score at 10 µM; 310,000 compounds, 0.85% hits;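 active means fluorescence ratio B-score at or below minus 3 SD of library scores, with starting-brightness B-score within 2 SD, cut at about -4.2 in these data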;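 further: channel flux triggered by added potassium and thallium sulfate stimulus; B-score of peak minus minimum fluorescence over baseline after thallium stimulus; more negative B-score means stronger Kir2.1 block with less thallium influx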
# Target sequence (P35561 whole entry, looked up): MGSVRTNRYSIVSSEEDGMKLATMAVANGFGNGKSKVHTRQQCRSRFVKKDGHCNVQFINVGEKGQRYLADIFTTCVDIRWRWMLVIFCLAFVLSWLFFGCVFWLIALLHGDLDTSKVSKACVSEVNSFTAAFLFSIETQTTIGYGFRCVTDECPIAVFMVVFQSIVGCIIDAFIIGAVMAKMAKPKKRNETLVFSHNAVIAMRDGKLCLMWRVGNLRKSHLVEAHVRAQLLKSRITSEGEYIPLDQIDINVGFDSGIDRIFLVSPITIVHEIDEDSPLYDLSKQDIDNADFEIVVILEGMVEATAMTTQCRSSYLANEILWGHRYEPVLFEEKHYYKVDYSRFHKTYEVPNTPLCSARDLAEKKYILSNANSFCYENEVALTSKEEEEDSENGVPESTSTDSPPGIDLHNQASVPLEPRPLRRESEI
# KCNQ1 act = human KCNQ1 channel potentiation or activation. B-score at 10 µM. 310,000 compounds, 0.35% hits. CHO-K1 KCNQ1, thallium flux FluxOR fluorescence; active compounds read high. AID 2648. P51787;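 active means fluorescence ratio B-score, a plate-corrected score, at least three library SD, with initial intensity B-score within 5 SD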
#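 Assay system: CHO-K1 cells stably expressing KCNQ1; Medium: assay buffer with matched DMSO; Also added: K+/Tl+ depolarizing stimulus; Dosing: single dose; Timing: dye 90 min, compound 20 min, room temperature; Measured by: kinetic FluxOR thallium fluorescence, 10-s 1-Hz baseline, 110-s post-stimulus read; Read-out: peak-minus-minimum fluorescence over initial fluorescence, negative-control normalized, B-scored.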
# KCNQ1 block val = confirmation of human KCNQ1 potassium channel inhibitors. shares compounds with KCNQ1 block. KCNQ1 cell line, FluxOR thallium flux fluorescence. inhibition, % at 10 µM. 1,600 compounds, 93% hits. AID 588353;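 active means primary screen active, with duplicate mean exceeding buffer control mean plus 3 SD of buffer wells, cut at about 28% in these data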;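 further: 0% = buffer control ratio and 100% = XE991 inhibitor control ratio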
# CHO Tl flux = counter-screen for KCNQ1 inhibitors: effect in parental CHO cells | shares compounds with KCNQ1 block | parental CHO-K1, FluxOR thallium flux fluorescence ratio; active compounds read low; zero means no signal rise above baseline | fluorescence ratio (Tl flux) at 10 µM | 1,600 compounds, 21% hits | AID 588366;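 active means mean of duplicate thallium-flux fluorescence ratios in parental host cells more than 5 SD below the buffer control mean, cut at about 0.38 in these data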;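 further: ratio is peak minus minimum fluorescence divided by baseline fluorescence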
# KCNQ1 ephys val = confirmation of human KCNQ1 potassium channel inhibitors by electrophysiology; shares compounds with KCNQ1 block; KCNQ1-CHO cells, automated patch clamp current; calls only at 10 µM; 490 compounds, 20% hits; AID 624120;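 active means KCNQ1 current drop exceeding 3 SD of negative control wells, seen in both duplicate runs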;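 further: steady state current during a 2 s step from -80 to +40 mV; negative values mean current inhibition and positive values mean potentiation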
# KCNQ2 inh = KCNQ1 inhibitor that also blocks rat KCNQ2 channel; inhibition, % at 10 µM; shares compounds with KCNQ1 block; 1,600 compounds, 71% hits; KCNQ2 cells, FluxOR thallium flux fluorescence; AID 651746;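 active means mean percent inhibition of the KCNQ2 thallium signal more than 5 SD above the buffer-only control wells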;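 further: KCNQ2 expressed in CHO cells; 0% = buffer control wells and 100% = XE-991 inhibitor control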
# KCNQ1-KCNE1 inh = selectivity of KCNQ1 inhibitors: inhibition of human KCNQ1/KCNE1 channel; shares compounds with KCNQ1 block; KCNQ1/KCNE1 cells, FluxOR thallium flux fluorescence; inhibition, % at 10 µM; 1,600 compounds, 77% hits; AID 652147;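 active means mean percent inhibition of duplicate wells above the buffer-only control mean plus 3 SD of those controls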;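 further: 0% = buffer only wells and 100% = XE-991 inhibitor control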
# KCNK9 inh conf = human KCNK9 inhibitor confirmation | shares compounds with KCNK9 block | HEK293 KCNK9 cells, FluxOR thallium flux fluorescence | AID 492992 | inhibition, % at 10 µM | 4,900 compounds, 43% hits;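 active means thallium signal inhibited by more than 5 SD of the compound-free buffer control wells, on both duplicate plates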;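 further: 0% = assay buffer control wells without compound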
# Kir21 sel = selectivity of KCNK9 modulators against mouse Kir2.1. Kir2.1 cells, FluxOR thallium flux fluorescence. 4,900 compounds, 4% hits. inhibition, % at 10 µM. shares compounds with KCNK9 block;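 active means thallium signal drop more than 5 SD beyond the mean of the no-compound control wells, seen in both duplicate plates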;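 further: signal is fluorescence rise after thallium addition divided by baseline fluorescence; plate controls were assay buffer only for no effect and full block by chlorpromazine control for full effect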
# HEK293 Tl ctr = non-induced cell nonspecific activity of KCNK9 modulators; shares compounds with KCNK9 block; non-induced KCNK9-HEK293, FluxOR thallium flux; inhibition, % at 10 µM; 4,900 compounds, 40% hits; AID 492997;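 active means thallium signal drop beyond 5 SD of the untreated control mean, on both duplicate plates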;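 further: plate controls were buffer only IC0 wells for no effect and SID17386958 at its maximal inhibitory level for full effect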
# KCNK3 inh conf = human KCNK3 channel inhibition, confirmation assay; 2,400 compounds, 99% hits; ratio percent of control, % at 10 µM; CHO-KCNK3 thallium flux, FluxOR fluorescence; 0% buffer, 100% carvedilol maximal block; shares compounds with KCNK3 inh;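 active means ratio percent of control, averaged over triplicates, above buffer control mean plus 5 SD, cut at about 64% in these data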;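 further: ratio is the fluorescence rise from min to max over baseline after thallium stimulus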
# KCNK3 uninduced = counter-screen for KCNK3 inhibitors: effect in non-induced cells; shares compounds with KCNK3 inh; thallium flux ratio (lower = more inhibition) at 10 µM; non-induced KCNK3 parental cells, FluxOR thallium flux; active compounds read low; AID 651747; 2,400 compounds, 40% hits;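 active means thallium flux ratio, averaged over three wells, more than 5 SD below the buffer control mean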;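 further: host cells are CHO cells without KCNK3 induction; ratio is peak minus trough fluorescence over baseline then normalized to buffer controls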
# An asterisk follows results filed as active; i = inactive; · = no result given; + = active, no number.
SMILES,KCNK3 inh,hERG protect,KCNK9 block,KCNQ1 block,Kir21 block,KCNQ1 act,KCNQ1 block val,CHO Tl flux,KCNQ2 inh,KCNQ1-KCNE1 inh,KCNK9 inh conf,Kir21 sel,HEK293 Tl ctr,KCNK3 inh conf,KCNK3 uninduced,others
O=C1CC(N2CCC(Cc3ccccc3)CC2)C(=O)N1CCc1ccccc1 (centres undefined),i,-1,i,i,1.8,i,·,·,·,·,i,i,i,·,·,
COc1ccc(NS(=O)(=O)c2ccc3oc(SCc4ccc(F)cc4)nc3c2)cc1,i,-8,i,i,-0.87,i,·,·,·,·,i,i,i,·,·,
Cc1ccccc1NC(=S)NCc1ccc2[nH]c3c(c2c1)CCCC3,i,-10,i,i,-0.66,i,·,·,·,·,i,i,i,·,·,
CCOC(=O)c1c(N)c(C#N)cn1-c1ccccc1,i,-13,i,i,0.92,i,·,·,·,·,·,·,·,·,·,
CSc1nc(C)cc(-n2ccc(=O)[nH]c2=O)n1,i,-2,i,i,0.07,i,·,·,·,·,·,·,·,·,·,
CC(C)CN(C(=O)C(c1ccccc1)c1ccccc1)c1c(N)n(CC(C)C)c(=O)[nH]c1=O,i,-2,i,i,-0.84,i,·,·,·,·,·,·,·,·,·,
Cc1cccc(C2c3[nH]c4ccccc4c3CCN2Cc2cccn2-c2ncccn2)c1 (centres undefined),-14*,-32,-8.5*,i,-1.8,i,·,·,·,·,i,i,32%*,113*,i,
Cc1ccc(N(C)C(=O)c2ccc3c(Cl)c4c(nc3c2)CCC4)cc1C,i,-18,i,i,-2.2,i,·,·,·,·,i,i,i,·,·,
COc1ccccc1C(=O)Nc1nnc(S(=O)(=O)N(C)Cc2ccccc2)s1,-12*,-16,i,17*,1.6,i,140*,0.37*,122%*,+,·,·,·,115*,0.1*,
CCOC(=O)c1c(C)c(C(=O)N2CCc3ccccc3C2)c(C)n1CC,i,-13,i,i,1.4,i,·,·,·,·,i,i,i,·,·,
CC(Cc1cccs1)NC(=O)Nc1cccc(Cl)c1 (centres undefined),-11*,-7,-18*,9*,0.77,i,127*,0.54,i,71%*,53%*,i,32%*,109*,i,KCNQ1 ephys val=+
O=C(CCN1CCC(c2ccccc2)C1)c1ccc2c(c1)OCCO2 (centres undefined),i,-16,i,6*,-2.3,i,45*,0.43,60%*,56%*,·,·,·,·,·,
O=C(Nc1ccc(Cl)cc1)Nc1ccccc1NS(=O)(=O)c1cccs1,i,-6,-10*,7*,-1.8,i,81*,0.56,66%*,i,32%*,i,i,·,·,
Cn1c(N)c(C(=O)c2ccc(Cl)cc2)c(=O)n(C)c1=O,i,-5,i,i,2.1,i,·,·,·,·,·,·,·,·,·,
O=C(c1cc(-c2cccc(Cl)c2)nc2ccccc12)N1CCN(c2ccccn2)CC1,-9.9*,-9,i,6*,0.2,i,69*,0.42,108%*,84%*,·,·,·,120*,0.12*,
O=C(Nc1cccc(C(F)(F)F)c1)c1cccc(NS(=O)(=O)c2ccc(O)c(C(=O)O)c2)c1,i,-1,i,i,2.9,i,·,·,·,·,·,·,·,·,·,
CC1Cc2ccccc2N1C(=O)CO/N=C/c1ccccc1OC(F)F (centres undefined),i,-9,i,i,-0.12,i,·,·,·,·,i,i,i,·,·,
CN(CC(=O)NC1CCCCCCC1)S(=O)(=O)c1cccc2cccnc12,i,-6,i,i,0.03,i,·,·,·,·,i,i,i,·,·,
Cc1ccc(CSCC(=O)Nc2ccccc2F)cc1,i,-16,i,i,-0.27,i,·,·,·,·,i,i,i,·,·,
CC1CC(NC(=O)c2cc3c(=O)n4ccccc4nc3n2C)CC(C)(C)C1 (centres undefined),-9.2*,-7,i,6*,-0.87,i,38*,0.42,101%*,i,·,·,·,96*,i,
CCOc1ccc(S(=O)(=O)N2CCC(C(=O)NC3CC3)CC2)cc1C,i,-5,i,i,1.2,i,·,·,·,·,·,·,·,·,·,
Cc1oc(-c2ccccc2Cl)nc1CS(=O)CC(=O)NCc1ccccc1Cl (centres undefined),i,-12,i,i,-0.01,i,·,·,·,·,·,·,·,·,·,
Clc1cc(Cl)c(OCc2nc(-c3ccccn3)no2)cc1Cl,i,-7,i,i,-0.05,i,·,·,·,·,·,·,·,·,·,
O=C1NC(=Nc2ccccc2Cl)S/C1=C\c1cc([N+](=O)[O-])ccc1O,-14*,-10,i,23*,-8.5,i,197*,0.17*,166%*,+,·,·,·,169*,0.033*,
COc1ccc(-c2cc(-c3nnc(COC(=O)c4ccc(O)cc4)o3)c3ccccc3n2)cc1OC,i,-22,i,9*,0.61,i,104*,0.43,98%*,+,·,·,·,·,·,KCNQ1 ephys val=i
O=C1C=CC2(O[C@H](c3ccccc3)[C@@H](c3ccccc3)O2)[C@H](Sc2ccccc2O)C1,i,·,·,·,·,·,·,·,·,·,·,·,·,·,·,
CCc1cccc(N(CC(=O)NC2CCCCC2)C(=O)c2csnn2)c1,i,-4,i,i,-0.12,i,·,·,·,·,·,·,·,·,·,
O=S(=O)(NCCCc1ccccc1)c1ccccc1,i,-8,i,i,-0.64,i,·,·,·,·,·,·,·,·,·,
